The values below come from publication PMC9064899 (The FEBS journal, 2021).

The structures appear in SMILES notation. Residue numbers refer to the chain shown, from its start.

A word on the EC50: it is the midpoint of the concentration-response curve. A higher EC50 goes with a less potent agent.

For one test, the target named is T1, UBIAD1 D112G (Homo sapiens, UniProt Q9Y5Z9, D112G).
T1 sequence (Q9Y5Z9 1-338 D112G): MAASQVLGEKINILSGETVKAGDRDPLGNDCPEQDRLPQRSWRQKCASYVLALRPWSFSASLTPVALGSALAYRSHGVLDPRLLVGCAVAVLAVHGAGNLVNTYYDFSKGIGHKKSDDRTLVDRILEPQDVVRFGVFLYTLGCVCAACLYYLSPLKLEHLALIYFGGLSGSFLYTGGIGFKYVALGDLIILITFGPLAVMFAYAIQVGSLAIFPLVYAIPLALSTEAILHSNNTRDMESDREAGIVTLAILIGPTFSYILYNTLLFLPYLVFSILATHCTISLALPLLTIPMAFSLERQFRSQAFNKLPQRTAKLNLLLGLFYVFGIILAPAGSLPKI
Put plainly: Cell-based UBIAD1 functional assay. The method, boiled down: (§1)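 Wild-type or mutant human UBIAD1 in pCI-neo was transiently transfected into Ubiad1-knockout FIXgla-PC/HEK293 cells (DMEM/F12, 10% FBS). […] After 24 h, carboxylated FIXgla-PC in the medium was measured by ELISA. Activity was normalized to wild type (100%), and EC50 came from a curve fit. Mean ± SD, n=3 independent experiments.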

The target in another test is T2, UBIAD1 D236E (Homo sapiens, UniProt Q9Y5Z9, D236E).
T2 sequence (Q9Y5Z9 1-338 D236E): T1 sequence (Q9Y5Z9 1-338 D112G) with G112D, D236E
Nature of the test: Cell-based UBIAD1 functional assay. The method, boiled down: as §1

A further test has as its target T3, UBIAD1 D112N (Homo sapiens, UniProt Q9Y5Z9, D112N).
T3 sequence (Q9Y5Z9 1-338 D112N): T1 sequence (Q9Y5Z9 1-338 D112G) with G112N
Nature of the test: Cell-based UBIAD1 functional assay. The procedure, abridged:
as §1

A further test addresses T4, UBIAD1 R54A (Homo sapiens, UniProt Q9Y5Z9, R54A).
T4 sequence (Q9Y5Z9 1-338 R54A): T1 sequence (Q9Y5Z9 1-338 D112G) with R54A, G112D
Put plainly: Cell-based UBIAD1 functional assay. The method, boiled down: as §1

A further test addresses T5, UBIAD1 K181A (Homo sapiens, UniProt Q9Y5Z9, K181A).
T5 sequence (Q9Y5Z9 1-338 K181A): T1 sequence (Q9Y5Z9 1-338 D112G) with G112D, K181A
Put plainly: Cell-based UBIAD1 functional assay. The procedure, abridged:
as §1

Test [1] relates to UBIAD1-deficient FIXgla-PC/HEK293 reporter cells. Nature of the test: VKD carboxylation of FIXgla-PC supported by K vitamins in UBIAD1-knockout cells. Format: cell-based, human. The conditions noted are these: UBIAD1-deficient (knockout) FIXgla-PC/HEK293 cells. The method, boiled down: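 Ubiad1-knockout FIXgla-PC/HEK293 reporter cells were cultured for 24 h with increasing concentrations of vitamin K1, MK-4, vitamin K3, or menaquinones with 1–4 or 7 isoprene units. K vitamin stocks were made in polyethoxylated castor oil. Carboxylated FIXgla-PC was determined by ELISA, and half-maximal stimulation concentration (EC50) came from curve fitting. Mean ± SD.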

The target in another test is T6, UBIAD1 L67Q (Homo sapiens, UniProt Q9Y5Z9, L67Q).
T6 sequence (Q9Y5Z9 1-338 L67Q): T1 sequence (Q9Y5Z9 1-338 D112G) with L67Q, G112D
Put plainly: Cell-based UBIAD1 functional assay. The method, boiled down: as §1

On to `CC1=CC(=O)c2ccccc2C1=O` [vitamin K3, menadione], for which the EC50 on UBIAD1 D112G is 5.1 ± 0.8 nM; at UBIAD1 D236E, 22.6 ± 2.2 nM; on UBIAD1 D112N it was 6.4 ± 0.6 nM; at UBIAD1 R54A, 84 ± 11.6 nM; on UBIAD1 K181A, 11.9 ± 0.4 nM; on UBIAD1 L67Q, 3.8 ± 0.8 nM. Besides, the “Vitamin K-dependent carboxylation Activity ± SD” value at UBIAD1 D112G (D112G, 1 μM vitamin K3) amounted to 104.8 ± 3%; on UBIAD1 D236E (D236E, 1 μM vitamin K3), 107.1 ± 4.9%; at UBIAD1 D112N (D112N, 1 μM vitamin K3) it was 109.6 ± 5.2%; at UBIAD1 R54A (R54A, 1 μM vitamin K3), 79.8 ± 2.6%; on UBIAD1 K181A (K181A, 1 μM vitamin K3) it was 101.7 ± 3%; at UBIAD1 L67Q (L67Q, 1 μM vitamin K3), 40.7 ± 2%. On UBIAD1 D236E (D236E vs D236A), the “EC50 value of vitamin K3 lower than that of D236A” value worked out at 4 fold. For the same compound, the “increase of EC50 value of vitamin K3 vs wild-type” value on UBIAD1 D236E (D236E vs WT) is listed as 6 fold. For the same compound, the “support of VKD carboxylation of reporter protein” value in test [1] was “fails to carboxylate the reporter protein”.
